Screens: PubChem BioAssay, several laboratories
Shown are actives, neighbours in structure and some others; about 1.3% of the full set was active somewhere.
C-LANA FP: inhibitors of KSHV C-LANA binding to DNA, primary screen, biochemical, fluorescence polarization, FAM-LBS DNA, MBP-C-LANA, single point; Kaposi's sarcoma herpesvirus LANA C-terminal domain (residues 932-1162) DNA binding; AID 504423, 2011; inhibition, % at 9 µM; 340,000 tested, 0.078% active;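 active = highest replicate inhibition at or above 60% at 9 µM, even if other replicates fall short; inactive = all replicates below 60% inhibition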;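 note: 0% = neutral control wells and 100% = 4 µM acridine orange control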
EBV gp42 block: Epstein-Barr virus gp42 inhibitors, primary screen, biochemical, uHTS, fluorescence polarization; 220,000 tested, 0.42% active; Glycoprotein 42 (Epstein-Barr virus (strain AG876)), Q1HVG2; inhibition, % (tested at 21.74 µM); Fluorescence polarization binding assay, mP read-out; in the data active = inhibition above about 50%
Target sequence (Q1HVG2 whole entry, looked up): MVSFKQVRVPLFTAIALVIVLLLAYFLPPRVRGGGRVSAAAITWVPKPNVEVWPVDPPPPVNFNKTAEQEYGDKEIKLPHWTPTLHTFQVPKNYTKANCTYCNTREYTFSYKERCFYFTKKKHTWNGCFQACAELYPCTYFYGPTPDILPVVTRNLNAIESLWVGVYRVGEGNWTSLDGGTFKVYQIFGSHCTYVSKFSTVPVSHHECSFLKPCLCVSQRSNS
GRK2 aptamer HTS: compounds blocking aptamer binding on GRK2 – biochemical, human GRK2, bead flow cytometry, HTS, primary screen | Beta-adrenergic receptor kinase 1 (Homo sapiens), P25098 | 330,000 tested, 0.59% active | FAM-aptamer displacement from GRK2 | inhibition of aptamer binding, % at 10 µM;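 active = inhibition of aptamer binding above 40%, roughly 3 SD of noise, on plates passing a quality check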;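 note: median bead fluorescence of bound FAM aptamer so fluorescent compounds give negative values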
MEX-5 binding: MEX-5 zinc finger RNA-binding disruptors – biochemical, C. elegans, fluorescence polarization, MLPCN library, primary screen | AID 1832, 2009 | Zinc finger protein mex-5 (Caenorhabditis elegans), Q9XUB2 | activity score (negative = inhibition of binding), % at 10 µM | MEX-5/FITC-TCR2 RNA binding; active compounds read low | 300,000 tested, 0.38% active;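 active = inhibition past about -25% in most replicates, and total fluorescence under double the plate's negative control median, limit read from the data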;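 note: 0% = DMSO and -100% = 5 µM competing unlabeled TCR2 RNA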
Target sequence (Q9XUB2 whole entry, looked up): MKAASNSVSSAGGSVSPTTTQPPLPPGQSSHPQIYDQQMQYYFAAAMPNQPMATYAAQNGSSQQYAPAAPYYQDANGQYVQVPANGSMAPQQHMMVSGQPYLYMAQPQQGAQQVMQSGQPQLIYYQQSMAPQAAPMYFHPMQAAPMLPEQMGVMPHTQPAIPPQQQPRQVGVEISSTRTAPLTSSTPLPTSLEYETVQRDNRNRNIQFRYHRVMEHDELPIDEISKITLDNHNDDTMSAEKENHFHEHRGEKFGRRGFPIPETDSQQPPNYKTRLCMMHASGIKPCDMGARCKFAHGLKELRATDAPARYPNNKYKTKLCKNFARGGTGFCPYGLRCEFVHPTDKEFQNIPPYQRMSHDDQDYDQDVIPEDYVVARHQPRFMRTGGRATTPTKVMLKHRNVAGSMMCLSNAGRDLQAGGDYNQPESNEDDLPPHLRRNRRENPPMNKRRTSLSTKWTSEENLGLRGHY
T cell modulator: modulators of CD8 T cell-vesicle binding, primary screen, mouse 2C CD8+ T cells, flow cytometry | 330,000 tested, 0.068% active | 2C CD8+ T cell-vesicle binding; active compounds read low | AID 2052, 2009 | response (vesicle binding), % at 7 µM;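 active = response, share of CD8 T cells binding vesicles, and their 90th percentile fluorescence all below set limits, cut at about 80% in these data, passing the limit was not always enough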;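 note: values below 100% mean blocked vesicle binding to the CD8+ T cells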
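Test system: purified 2C TCR transgenic mouse naive CD8+ T cells. Probe or stimulus: QL9-peptide-loaded Drosophila micro-vesicles bearing Ld, ICAM-1 and B7-1. Incubation: binding step 1.5 h, 37 °C, antibody labelling 20 min, ice. Measured by: flow cytometry of vesicle-bound cells.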
Keap1 Nrf2 FP: Keap1-Nrf2 protein-protein interaction inhibitors, primary screen, biochemical, fluorescence polarization, single point | inhibition, % at 9.4 µM | 340,000 tested, 0.15% active | Keap1 Kelch-Nrf2 peptide fluorescence polarization, 1536-well | AID 504523, 2011; in the data active = inhibition above about 12%;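 note: human Keap1 Kelch domain with fluorescein labeled Nrf2 9mer peptide probe; 0% = neutral control wells and 100% = peptide positive control; higher means more block of Keap1 binding to Nrf2 peptide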
GRK2 CP1: GRK2 aptamer-displacing inhibitors, retest, confirmation, biochemical, cherry pick 1, bead flow cytometry; bead-bound GRK2, FAM-aptamer displacement; shares compounds with GRK2 aptamer HTS; aptamer displacement, % at 10 µM; AID 504451, 2011; 2,000 tested, 4% active;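 active = aptamer displacement above 40%, near three times the noise of non-fluorescent compounds, on plates passing quality checks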;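 note: negative values mostly reflect intrinsic compound fluorescence rather than true enhancement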
Aptamer quench 1: counter-screen for GRK2 aptamer inhibitors: fluorescent aptamer quenchers | shares compounds with GRK2 aptamer HTS | Fluorescent RNA aptamer beads, quenching, flow cytometry; active compounds read high | fluorescence change (kMESF span), kMESF (concentration not given with the values) | 110 tested, under 10 active;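 active = compounds whose bead fluorescence drops by more than 37 kMESF across the dose range, marking them as dye quenchers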
FAM quench CP1: aptamer fluorescence quenching in GRK2 counter-screen | fluorescence response (% of DMSO), % at 10 µM | Carboxyfluorescein RNA aptamer on beads, flow cytometry quenching; active compounds read low | 2,000 tested, under 10 active | shares compounds with GRK2 aptamer HTS;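 active = compounds that quench the bead-bound fluorescent RNA probe, cutting fluorescence to under half of the solvent control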;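 note: counterscreen run without GRK2 so only probe quenching by compound is measured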
GRK2 confirm 2: GRK2 aptamer-displacing inhibitors, hit retest, confirmation, biochemical, cherry pick 2, bead flow cytometry. shares compounds with GRK2 aptamer HTS. bead-bound GRK2, FAM-aptamer displacement. inhibition of aptamer binding, % at 10 µM. 360 tested, under 10 active. AID 504782, 2011;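 active = inhibition of aptamer binding above 40%, about triple the noise seen with nonglowing compounds, on plates passing quality control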;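 note: negative values mostly come from compounds that fluoresce themselves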
FAM quench SP: aptamer fluorescence quenching in GRK2 counter-screen; shares compounds with GRK2 aptamer HTS; carboxyfluorescein RNA aptamer beads, flow cytometry quenching; active compounds read low; 360 tested, under 10 active; fluorescence response vs DMSO, % at 10 µM; AID 588494;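 active = response vs DMSO under 50%, meaning signal dropped by over half, treated as fluorescence quencher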;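 note: labelled aptamer on streptavidin beads without GRK2 as a quench counter-screen; 100% = bead fluorescence of DMSO wells and lower means quenching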
* marks the source's active call; other numbers are inactive results; i = inactive; . = no result given.

SMILES	C-LANA FP	EBV gp42 block	GRK2 aptamer HTS	MEX-5 binding	T cell modulator	Keap1 Nrf2 FP	GRK2 CP1	FAM quench CP1	others
O=C(NC(c1ccccc1)c1ccccc1)N1CCOCC1	2	-4	3	0	i	-2	.	.
CC(Oc1ccccc1Cl)C(=O)N1CCOCC1 (stereo unspecified)	1	1	43*	3	335	2	.	.	GRK2 confirm 2=3;FAM quench SP=100
CNC(=O)c1[nH]cnc1C(=O)Nc1ccc(F)cc1	2	.	89*	-1	107	4	-3	142	Aptamer quench 1=9.5
CC1=C(C(=O)OCC2CCCCC2)C(c2cccc(O)c2)NC(=O)N1 (stereo unspecified)	0	.	0	-2	221	1	.	.
CN1CCN(c2ccc([N+](=O)[O-])cc2C(=O)c2ccccc2)CC1	-1	5	7	1	230	4	.	.
Nc1c(NCc2ccccc2)c(=O)[nH]c(=O)n1Cc1ccccc1	17	7	0	-18	148	7	.	.
O=C1OCc2ccc(NC(=O)c3sccc3Cl)cc21	5	1	73*	-1	245	4	-1	101
Cc1ccc(C(=O)OCc2c(C)noc2C)cc1NC(=O)c1ccco1	-2	1	1	2	289	-2	-2	96
COc1ccc(CN(C)C(C)C(=O)Nc2ccc(S(=O)(=O)N3CCCCC3)cc2)cc1F (stereo unspecified)	-1	.	72*	.	224	1	-1	99
Cc1c(C(N)=O)sc(N)c1C(=O)OC(C)C	1	-9	5	0	i	0	.	.
COc1cc(NC(=O)/C=C/c2ccccc2)c(C(=O)O)cc1OC	0	-8	0	0	94	-2	.	.
CC(=O)Nc1ccc(Oc2ccc([N+](=O)[O-])cc2Cl)cc1	-2	-4	0	-1	188	0	.	.
CCOC(=O)Nc1ccc(C)cc1C	-1	-3	1	1	381	2	.	.
O=C(OCC(=O)N1CCN(S(=O)(=O)c2ccc(Cl)cc2)CC1)C1CCC1	0	.	1	-1	451	-4	.	.
CC(=O)Nc1ccc2nc3c(=O)n(C)c(=O)n(C)c3nc2c1	15	102*	42*	-13	109	5	20	78
CCn1cc([N+](=O)[O-])c(=O)c2cc(F)c(N3CCOCC3)cc21	-1	.	64*	-1	345	-7	0	98
O=C(Nc1nc(-c2ccc(S(=O)(=O)N3CCCCCC3)cc2)cs1)c1ccccc1	-2	5	3	-3	181	-3	.	.
COc1ccc(CNC(=O)c2cccc(NC(=O)c3ccccc3)c2)cc1	0	-6	2	0	136	-2	3	104
C#CCn1c(=NC(=O)c2ccc(Cl)s2)sc2cccc(OC)c21	-2	-8	76*	-3	431	-4	2	99
CN1C[C@@H]2C(c3ccccc3)C3(c4ccc(C#N)cc4)CC2(C3)[C@H]1c1ccccc1 (stereo partly specified)	-1	-20	1	1	320	-3	.	.
CCOc1ccc(C=NNc2ccc(S(=O)(=O)Nc3ccccc3C(=O)O)cc2[N+](=O)[O-])cc1	1	.	2	.	336	1	.	.
COCCn1c(=S)[nH]c2cc(C(=O)N3CCN(Cc4ccc5c(c4)OCO5)CC3)ccc2c1=O	-1	-30	45*	.	260	1	2	101
COc1ccc(C(=O)N/N=C(\C)c2ccc3c(c2)C2C=CCC2C(c2ccccc2)N3)cc1 (stereo unspecified)	-1	-4	0	.	266	-6	.	.
COc1ccccc1N(CC(=O)NCc1ccco1)S(=O)(=O)c1ccc(C)cc1	7	.	46*	-2	161	-9	23	99
COc1ccc(C(=O)[C@H]2[C@H]3C(=O)N(c4ccc(OC(C)=O)cc4)C(=O)[C@H]3C3C=CC=NN32)cc1 (stereo partly specified)	-2	-18	0	2	151	1	.	.
SMILES	C-LANA FP	EBV gp42 block	GRK2 aptamer HTS	MEX-5 binding	T cell modulator	Keap1 Nrf2 FP	GRK2 CP1	FAM quench CP1	others
O=C(COc1cc(Cl)c(Cl)cc1Cl)N1CCN(c2ccccn2)CC1	0	5	95*	0	106	0	-2	95
Nc1cc(C(=O)OCC(=O)N2CCOCC2)ccc1Cl	1	.	58*	-2	184	-3	-1	99
Cc1ccc2c(CC(=O)OCC(=O)N(CC(C)C)c3c(N)n(Cc4ccccc4)c(=O)[nH]c3=O)coc2c1	1	.	83*	3	314	1	0	114
Cn1c(SCc2nnc(-c3ccccc3Br)o2)nc2sc3c(c2c1=O)CCC3	0	-20	0	-1	764	-8	.	.	GRK2 confirm 2=23;FAM quench SP=100
O=C(O)C1CC=CCC1C(=O)Nc1ccc2c(c1)OCCO2 (stereo unspecified)	0	2	24	0	0	3	.	.	GRK2 confirm 2=12;FAM quench SP=99
Cc1cccc(NC(=O)CCS(=O)(=O)c2ccccc2)n1	1	.	6	1	189	-3	3	97
O=C(NC1CCCCC1)C(c1ccc2ncccc2c1)N(Cc1ccc(F)cc1)C(=O)c1ccc2c(c1)OCCO2 (stereo unspecified)	0	6	48*	3	228	2	2	100
CCN(CC)c1ccc(NC(=O)c2cc3c(OC)cccc3[nH]2)cc1	-1	.	12	1	i	-2	1	94
CC(=O)Nc1ccc(Oc2nc(-c3ccccn3)nc3ccccc23)cc1	0	-1	4	-4	399	-2	.	.
